Test results from ChEMBL document CHEMBL2177092, “Phosphoramidate ProTides of the anticancer agent FUDR successfully deliver the preformed bioactive monophosphate in cells and confer advantage over the parent nucleoside” (J Med Chem, 2011).

Columns and labels:
CCRF-CEM [1] = test: Cytostatic activity against human CEM/0 cells after 72 hrs by cell counting; format: functional, cell-based
In short: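 Suspension leukemia cells in DMEM with 10% FBS, 10 mM Hepes and 1 mM sodium pyruvate at 37 °C under 5% CO2. Seeded at 60 000 cells/well with graded compound levels. Grown 48 h (L1210) or 72 h (CEM), then counted by Coulter counter. […] Mean ± SD of two to four independent experiments.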

L1210 [2] = test: Cytostatic activity against Mycoplasma hyorhinis-infected mouse L1210 cells after 48 hrs by cell counting; format: functional, cell-based; conditions: L1210, 48 h
In short: (§1)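 Suspension leukemia cells in DMEM with 10% FBS, 10 mM Hepes and 1 mM sodium pyruvate at 37 °C under 5% CO2. Seeded at 60 000 cells/well with graded compound levels. Grown 48 h (L1210) or 72 h (CEM), then counted by Coulter counter. Mean ± SD of two to four independent experiments.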

L1210 [3] = test: Ratio of IC50 for Mycoplasma hyorhinis-infected mouse L1210 cells to IC50 for mouse L1210/0 cells after 48 hrs by cell counting; format: functional
In short: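 Murine L1210/0 cells were compared with L1210/TK cells, selected for resistance to 5-bromo-2'-dUrd, and with L1210.Hyor cells, chronically infected with Mycoplasma hyorhinis. Cells were grown in DMEM with 10% FBS, 10 mM Hepes and 1 mM pyruvate at 37 °C and 5% CO2, then seeded at 60 000 cells/well with compound. They were Coulter-counted after 48 h. […] Mean of 2–4 experiments.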

CCRF-CEM [4] = test: Cytostatic activity against thymidine-kinase deficient human CEM cells after 72 hrs by cell counting; format: functional, cell-based; in short: as §1
[5] = Cytostatic activity against mouse L1210/0 cells after 48 hrs by cell counting; format: functional, cell-based; conditions: L1210/0, 48 h; in short: as §1
L1210 [6] = test: Cytostatic activity against thymidine-kinase deficient mouse L1210 cells after 48 hrs by cell counting; format: functional, cell-based; conditions: L1210, 48 h; in short: as §1
HeLa [7] = test: Cytostatic activity against thymidine-kinase deficient human HeLa cells […]; format: functional, cell-based
HeLa [8] = test: Cytostatic activity against human HeLa cells […] by cell counting; format: functional, cell-based

Structure (SMILES)	IC50 (CCRF-CEM [1]) [nM]	IC50 (L1210 [2]) [nM]	Ratio IC50 (L1210 [3])	IC50 (CCRF-CEM [4]) [µM]	IC50 [5] [nM]	IC50 (L1210 [6]) [nM]	IC50 (HeLa [7]) [µM]	IC50 (HeLa [8]) [nM]
O=C(OCc1ccccc1)[C@@H]1CCCN1P(=O)(OC[C@H]1O[C@@H](n2cc(F)c(=O)[nH]c2=O)C[C@@H]1O)Oc1ccccc1 (mixture of isomers)	980	18000	51	28	350	31000	20	1100
CC[C@H](C)[C@H](NP(=O)(OC[C@H]1O[C@@H](n2cc(F)c(=O)[nH]c2=O)C[C@@H]1O)Oc1ccccc1)C(=O)OCc1ccccc1 (mixture of isomers)	1000	2200	2.2	30	980	1100	25	710
CCCCCCOC(=O)[C@H](C)NP(=O)(OC[C@H]1O[C@@H](n2cc(F)c(=O)[nH]c2=O)C[C@@H]1O)Oc1cccc2ccccc12 (mixture of isomers)	80	2.2	0.69	0.65	3.2	76	1.8	39
C[C@H](NP(=O)(OC[C@H]1O[C@@H](n2cc(F)c(=O)[nH]c2=O)C[C@@H]1O)Oc1cccc2ccccc12)C(=O)OCC1CC1 (mixture of isomers)	59	31	2.2	1.1	14	120	1.4	68
CCCCCOC(=O)[C@H](CC(C)C)NP(=O)(OC[C@H]1O[C@@H](n2cc(F)c(=O)[nH]c2=O)C[C@@H]1O)Oc1cccc2ccccc12 (mixture of isomers)	71	35	1.13	15	31	1200	7.5	39
CC(C)OC(=O)[C@H](C)NP(=O)(OC[C@H]1O[C@@H](n2cc(F)c(=O)[nH]c2=O)C[C@@H]1O)Oc1ccccc1 (mixture of isomers)	1000	700	14	30	50	1100	25	710
O=C(OCc1ccccc1)[C@@H]1CCCN1P(=O)(OC[C@H]1O[C@@H](n2cc(F)c(=O)[nH]c2=O)C[C@@H]1O)Oc1cccc2ccccc12 (mixture of isomers)	890	650	2.5	32	260	25000	26	1200
O=C(OCc1ccccc1)[C@H](Cc1ccccc1)NP(=O)(OC[C@H]1O[C@@H](n2cc(F)c(=O)[nH]c2=O)C[C@@H]1O)Oc1cccc2ccccc12 (mixture of isomers)	100	230	11	7.2	21	5600	6.8	160
C[C@H](NP(=O)(OC[C@H]1O[C@@H](n2cc(F)c(=O)[nH]c2=O)C[C@@H]1O)Oc1cccc2ccccc12)C(=O)OC1CCCCC1 (mixture of isomers)	57	49	1.4	1	36	150	–	90
CCCCCOC(=O)[C@@H](NP(=O)(OC[C@H]1O[C@@H](n2cc(F)c(=O)[nH]c2=O)C[C@@H]1O)Oc1cccc2ccccc12)[C@@H](C)CC (mixture of isomers)	460	700	1.67	17	420	12000	11	300
CCCCCOC(=O)[C@H](Cc1ccccc1)NP(=O)(OC[C@H]1O[C@@H](n2cc(F)c(=O)[nH]c2=O)C[C@@H]1O)Oc1cccc2ccccc12 (mixture of isomers)	100	140	4.67	8.3	30	2900	6.6	40
CCCCCOC(=O)C(C)(C)NP(=O)(OC[C@H]1O[C@@H](n2cc(F)c(=O)[nH]c2=O)C[C@@H]1O)Oc1cccc2ccccc12 (mixture of isomers)	140	19	0.42	5.4	45	300	2.3	120
